We go through 25 compounds from ChEMBL document CHEMBL1148232, “Inhibitory activities against topoisomerase I and II by polyhydroxybenzoyl amide derivatives and their structure-activity relationship” (Bioorg Med Chem Lett, 2004).

Where only a bound is given, the exact number is not on record here.

Assay [1] has as its target T1, DNA topoisomerase 1 (Homo sapiens, UniProt P11387).
T1 sequence (P11387 whole entry): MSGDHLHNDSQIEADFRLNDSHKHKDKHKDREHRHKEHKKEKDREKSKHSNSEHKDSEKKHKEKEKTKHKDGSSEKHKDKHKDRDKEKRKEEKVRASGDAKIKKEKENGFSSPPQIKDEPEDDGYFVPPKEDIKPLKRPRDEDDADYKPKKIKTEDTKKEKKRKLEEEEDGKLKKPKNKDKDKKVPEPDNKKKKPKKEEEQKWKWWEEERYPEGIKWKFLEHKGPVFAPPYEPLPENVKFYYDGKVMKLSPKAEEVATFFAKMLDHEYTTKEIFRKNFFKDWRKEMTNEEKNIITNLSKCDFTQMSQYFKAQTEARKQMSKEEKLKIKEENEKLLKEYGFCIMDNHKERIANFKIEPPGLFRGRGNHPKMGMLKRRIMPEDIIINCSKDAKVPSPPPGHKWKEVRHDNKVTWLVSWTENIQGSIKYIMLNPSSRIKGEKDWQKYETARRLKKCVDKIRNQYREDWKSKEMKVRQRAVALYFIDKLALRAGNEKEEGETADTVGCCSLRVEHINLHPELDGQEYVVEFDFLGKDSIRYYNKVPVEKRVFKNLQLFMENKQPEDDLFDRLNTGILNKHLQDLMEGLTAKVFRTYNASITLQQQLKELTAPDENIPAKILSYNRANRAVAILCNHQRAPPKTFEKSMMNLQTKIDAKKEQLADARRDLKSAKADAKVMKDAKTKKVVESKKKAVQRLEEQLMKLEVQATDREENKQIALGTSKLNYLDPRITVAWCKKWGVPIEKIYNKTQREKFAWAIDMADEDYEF
Briefly: Inhibitory concentration against relaxation activity of DNA topoisomerase I by detecting the conversion of supercoiled pBR322 DNA to its relaxed form.

For assay [2], the target named is T2, DNA topoisomerase II (Homo sapiens, UniProt P11388+Q02880). As to the kind of experiment: Inhibitory concentration against relaxation activity of DNA topoisomerase II by detecting the conversion of supercoiled pBR322 DNA to its relaxed form. The class given is protein assay.
The test system of assay [3] is HeLa. Briefly: Growth inhibitory concentration of compound was determined against HeLa cells by alamar blue assay. The class given is functional. Conditions: Homo sapiens. A general note: Alamar Blue is a resazurin reagent that responds to reducing activity.
The subject of assay [4] is HeLa. As to the kind of experiment: Concentration required to inhibit S phase and G2/M phase in HeLa cells. The class given is functional, cell-based. To be noted: Homo sapiens. The gist of the method:
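HeLa cells cultured with compound, then cell-cycle progression analysed by flow cytometry; read-out was the percentage of cells in the G0/G1, S and G2/M phases.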

Assay [5] has as its target T2, DNA topoisomerase II. As to the kind of experiment: Inhibition of relaxation activities of DNA topoisomerase II with respect to pBR322 DNA. The class given is protein assay. The essentials:
(§1)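 Ki from Lineweaver–Burk plots: the rate of relaxation of supercoiled pBR322 DNA by the topoisomerase was measured across a range of DNA substrate concentrations, with and without inhibitor.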

Assay [6] has as its target T1, DNA topoisomerase 1. As to the kind of experiment: Inhibition of relaxation activities of DNA topoisomerase I with respect to pBR322 DNA. The essentials:
as §1

A word on the IC50: it is the concentration needed to halve the response being measured. The low end stands for inhibition by little substance, the high end for a need for much substance. Regarding `CC(=O)Oc1ccc(C(=O)Nc2ccc(NC(=O)c3ccc(OC(C)=O)cc3)cc2)cc1`, the IC50 at DNA topoisomerase 1 [1] is greater than 100 µM. Take `O=C(Nc1cccc(NC(=O)c2cc(O)c(O)c(O)c2)c1)c1cc(O)c(O)c(O)c1`: the figures for the IC50 against DNA topoisomerase II [2] and on DNA topoisomerase 1 [1] were 0.22 µM and 1.6 µM, respectively. `CC(=O)Oc1ccc(C(=O)Nc2cccc(NC(=O)c3ccc(OC(C)=O)cc3)c2)cc1` had a half-inhibitory concentration (IC50) against DNA topoisomerase 1 [1] greater than 100 µM. `O=C(Nc1ccccc1NC(=O)c1ccc(O)c(O)c1)c1ccc(O)c(O)c1` returned an IC50 against DNA topoisomerase 1 [1] of 6.4 µM. The same measure, in the same setting: under `O=C(Nc1ccc(NC(=O)c2ccc(O)cc2)cc1)c1ccc(O)cc1` stands greater than 100 µM. Compound `CC(=O)Oc1cc(C(=O)Nc2ccc(NC(=O)c3cc(OC(C)=O)c(OC(C)=O)c(OC(C)=O)c3)cc2)cc(OC(C)=O)c1OC(C)=O` came in with an IC50 against DNA topoisomerase 1 [1] of 8.6 µM.

What is called GI50 is the concentration at which growth is held to half of that of the control. With `COc1cc([C@@H]2c3cc4c(cc3[C@@H](O[C@@H]3O[C@@H]5CO[C@@H](C)O[C@H]5[C@H](O)[C@H]3O)[C@H]3COC(=O)[C@H]23)OCO4)cc(OC)c1O` [ETOPOSIDE], the 50% growth inhibitory concentration (GI50) in the assay with HeLa [3] amounted to 40 µM. In addition, the Concentration in the assay on HeLa [4] was 2 µM. `O=C(Nc1nc2ccccc2s1)c1ccc(O)c(O)c1` showed a concentration for half-maximal inhibition (IC50) at DNA topoisomerase 1 [1] of 16.9 µM. Turning to `O=C(Nc1cccc(NC(=O)c2ccc(O)cc2)c1)c1ccc(O)cc1`, the IC50 against DNA topoisomerase 1 [1] is greater than 100 µM. At DNA topoisomerase 1 [1], `O=C(Nc1cccc(NC(=O)c2ccc(O)c(O)c2)c1)c1ccc(O)c(O)c1` showed an IC50 of 10 µM. `CC[C@@]1(O)C(=O)OCc2c1cc1n(c2=O)Cc2cc3ccccc3nc2-1` [CAMPTOTHECIN] gave a GI50 in the assay with HeLa [3] of 0.6 µM. In the assay on HeLa [4], this compound gave a Concentration of 0.1 µM. As for `O=C(Nc1nc2ccccc2s1)c1ccc(O)cc1`, the IC50 on DNA topoisomerase 1 [1] was greater than 100 µM. Compound `O=C(Nc1ccccc1NC(=O)c1ccc(O)cc1)c1ccc(O)cc1` yielded an IC50 against DNA topoisomerase 1 [1] greater than 100 µM. As to `O=C(Nc1nc2ccccc2s1)c1cc(O)c(O)c(O)c1`, it took 8.2 µM to reach half-maximal inhibition on DNA topoisomerase 1 [1] (IC50). As for `O=C(Nc1ccc(NC(=O)c2cc(O)c(O)c(O)c2)cc1)c1cc(O)c(O)c(O)c1`, the IC50 at DNA topoisomerase II [2] turned out to be 0.15 µM; at DNA topoisomerase 1 [1] it was 1.4 µM.

The compound `O=C(Nc1ccccc1)c1cc(O)c(O)c(O)c1` displayed an IC50 on DNA topoisomerase 1 [1] greater than 100 µM. For orientation: Ki means the dissociation constant of the complex between target and ligand, obtained from inhibition or displacement. On to `O=C(Nc1ccccc1NC(=O)c1cc(O)c(O)c(O)c1)c1cc(O)c(O)c(O)c1`, for which the inhibitory constant (Ki) stood at 0.0741 µM on DNA topoisomerase II [5] and 0.4 µM at DNA topoisomerase 1 [6]. The 50% inhibitory concentration (IC50) stood at 0.09 µM against DNA topoisomerase II [2] and 0.9 µM against DNA topoisomerase 1 [1]. This compound also showed a GI50 in the assay on HeLa [3] of 30 µM. For the compound `CC(=O)Oc1ccc(C(=O)Nc2ccccc2NC(=O)c2ccc(OC(C)=O)cc2)cc1`, on DNA topoisomerase 1 [1], the IC50 is greater than 100 µM. The compound `CC(=O)Oc1ccc(C(=O)Nc2ccccc2NC(=O)c2ccc(OC(C)=O)c(OC(C)=O)c2)cc1OC(C)=O` yielded an IC50 against DNA topoisomerase 1 [1] of 88 µM. `CC(=O)Oc1cc(C(=O)Nc2ccccc2NC(=O)c2cc(OC(C)=O)c(OC(C)=O)c(OC(C)=O)c2)cc(OC(C)=O)c1OC(C)=O` yielded an IC50 at DNA topoisomerase 1 [1] of 4.7 µM. Turning to `CC(=O)Oc1ccc(C(=O)Nc2cccc(NC(=O)c3ccc(OC(C)=O)c(OC(C)=O)c3)c2)cc1OC(C)=O`, at DNA topoisomerase 1 [1], the midpoint of inhibition, the IC50, lay at 43.2 µM. In turn, `CC(=O)Oc1cc(C(=O)Nc2cccc(NC(=O)c3cc(OC(C)=O)c(OC(C)=O)c(OC(C)=O)c3)c2)cc(OC(C)=O)c1OC(C)=O` registered a 50% inhibitory concentration (IC50) against DNA topoisomerase 1 [1] of 11.2 µM. Same read-out and setting: for `CC(=O)Oc1ccc(C(=O)Nc2ccc(NC(=O)c3ccc(OC(C)=O)c(OC(C)=O)c3)cc2)cc1OC(C)=O` the value was greater than 100 µM; for `O=C(Nc1ccc(NC(=O)c2ccc(O)c(O)c2)cc1)c1ccc(O)c(O)c1`, 2.6 µM. Turning to `O=C(Nc1ccccc1NC(=O)c1ccccc1)c1ccccc1`, at DNA topoisomerase 1 [1], the IC50 was greater than 100 µM.
